# The source made the active and inactive calls. The rule behind the calls is not given here.
# Experiments:
# [1] = target: T1, Soluble guanylate cyclase alpha1/beta1 complex (Homo sapiens) (UniProt Q02153+Q02108); test: (§1) Activation of full length human sGC alpha1/beta1 subunit containing heme in ferric state expressed in Sf9 insect cells using […] incubated for 15 mins by [32P]GTP assay
# How it was run: (§2)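 Reaction started at 37°C with 1 mM GTP/[α-32P]GTP for 15 min, then stopped by zinc carbonate precipitation. Single-dose test at 100 μM relative to vehicle; concentration-response gives EC50 as mean ± SD.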
# [2] = target: T1, Soluble guanylate cyclase alpha1/beta1 complex (Homo sapiens); test: Activation of full length human sGC alpha1/beta1 subunit containing heme in ferric state expressed in Sf9 insect cells using […] incubated for 15 mins at 100 uM incubated for 10 mins by [32P]GTP assay relative to control; conditions: filed as activator; how it was run: as §2
# [3] = target: T2, Soluble guanylate cyclase alpha1/beta1 complex (Homo sapiens, UniProt Q02108+Q02153); test: as §1; how it was run: as §2
# T2 sequence (Q02153 whole entry): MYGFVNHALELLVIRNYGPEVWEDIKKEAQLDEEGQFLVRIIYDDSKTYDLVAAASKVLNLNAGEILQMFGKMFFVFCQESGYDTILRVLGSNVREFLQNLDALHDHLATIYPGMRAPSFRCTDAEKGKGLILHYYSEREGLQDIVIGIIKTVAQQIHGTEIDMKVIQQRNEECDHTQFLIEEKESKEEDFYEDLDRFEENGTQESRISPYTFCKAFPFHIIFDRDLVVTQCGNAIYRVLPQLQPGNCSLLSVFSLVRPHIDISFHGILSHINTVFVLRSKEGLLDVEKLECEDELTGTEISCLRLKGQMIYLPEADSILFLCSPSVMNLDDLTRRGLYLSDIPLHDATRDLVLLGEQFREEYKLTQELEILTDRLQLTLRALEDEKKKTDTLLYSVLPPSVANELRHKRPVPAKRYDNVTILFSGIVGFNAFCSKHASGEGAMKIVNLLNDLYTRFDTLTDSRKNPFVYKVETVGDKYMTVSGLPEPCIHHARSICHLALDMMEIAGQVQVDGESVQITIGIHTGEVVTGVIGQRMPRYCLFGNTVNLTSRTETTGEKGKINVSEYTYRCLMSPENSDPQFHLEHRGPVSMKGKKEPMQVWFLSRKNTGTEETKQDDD
# T2 sequence (Q02108 whole entry): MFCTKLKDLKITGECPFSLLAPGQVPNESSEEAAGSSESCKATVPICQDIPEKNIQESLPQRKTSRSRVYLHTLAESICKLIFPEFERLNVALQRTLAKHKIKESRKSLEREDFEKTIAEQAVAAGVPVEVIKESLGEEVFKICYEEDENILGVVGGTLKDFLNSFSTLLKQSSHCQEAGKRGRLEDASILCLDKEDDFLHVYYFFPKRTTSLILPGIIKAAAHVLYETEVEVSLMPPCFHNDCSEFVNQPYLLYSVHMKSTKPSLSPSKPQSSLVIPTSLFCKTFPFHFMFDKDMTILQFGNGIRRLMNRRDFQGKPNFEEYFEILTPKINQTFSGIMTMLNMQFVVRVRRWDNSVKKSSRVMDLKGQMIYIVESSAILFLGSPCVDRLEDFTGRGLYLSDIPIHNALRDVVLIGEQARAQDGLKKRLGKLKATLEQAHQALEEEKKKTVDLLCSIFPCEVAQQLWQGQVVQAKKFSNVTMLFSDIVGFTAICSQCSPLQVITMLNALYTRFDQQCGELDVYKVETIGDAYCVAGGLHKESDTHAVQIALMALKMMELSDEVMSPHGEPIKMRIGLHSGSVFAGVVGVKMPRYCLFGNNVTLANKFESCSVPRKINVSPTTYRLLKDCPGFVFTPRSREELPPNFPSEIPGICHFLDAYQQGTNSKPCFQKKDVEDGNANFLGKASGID
# Thoracic aorta = test: Vasodilation activity in C57Bl6 mouse thoracic aorta assessed as inhibition of phenylephrine-induced contractions; assay type: functional, tissue-based; conditions: for minimal effective concentration: read-out: MEC
# How it was run: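 Isolated mouse aortic rings on a wire myograph, equilibrated 80 min in carbogen-gassed Krebs-Henseleit pH 7.4. Rings were precontracted with 500 nM phenylephrine plus 100 nM 5-hydroxytryptamine to submaximal tension, then given cumulative compound doses while isometric tension was recorded. IC50 was derived by nonlinear regression.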
Compound,Activity [1],fold change (FC) [2],EC50 [3],IC50 (Thoracic aorta),minimal effective concentration (Thoracic aorta)
CCC(CCCOc1cc(C)ccc1C)C(=O)O (stereo not given),inactive,,,,
CCCC(=O)N(CCCC(C)(C)C(=O)O)c1cc(C)ccc1C,inactive,,,,
Cc1ccc(C)c(N(CCCC(C)(C)C(=O)O)C(=O)CCCCC(=O)N(CCCC(C)(C)C(=O)O)c2cc(C)ccc2C)c1,,2.2,119 µM,261 µM,10 µM
CCCCCCC(CCCOc1cc(C)ccc1C)C(=O)O (stereo not given),,4.1,128 µM,45 µM,10 µM
CCCCCCNC(=O)C(C)(C)CCCOc1cc(C)ccc1C,inactive,,,,
CC(=O)N(CCCC(C)(C)C(=O)O)c1cc(C)ccc1C,inactive,,,,
Cc1ccc(C)c(OCCCC(C)(C)C(=O)NCCCCCCNC(=O)C(C)(C)CCCOc2cc(C)ccc2C)c1,inactive,,,,
Cc1ccc(C)c(OCCCC(C)(C)C(=O)NCCNC(=O)C(C)(C)CCCOc2cc(C)ccc2C)c1,inactive,,,,
Cc1ccc(C)c(OCCCCCC(=O)O)c1,,2.1,389 µM,> 1000 µM,300 µM
Cc1ccc(C)c(OCCCC(C)(C)C(=O)NCCCCNC(=O)C(C)(C)CCCOc2cc(C)ccc2C)c1,inactive,,,,
CCCCCC(=O)N(CCCC(C)(C)C(=O)O)c1cc(C)ccc1C,inactive,,,,
O=C(O)CCCCCSc1ccccc1,inactive,,,,
Cc1ccc(C)c(OCC(=O)O)c1,inactive,,,,
O=C(O)CCCCCOc1ccccc1,inactive,,,,
Cc1ccc(C)c(OCCCCC(=O)O)c1,,2.9,707 µM,812 µM,100 µM
CCCCNC(=O)C(C)(C)CCCOc1cc(C)ccc1C,inactive,,,,

# Second part, led by results:
Activity [1],fold change (FC) [2],EC50 [3],IC50 (Thoracic aorta),Compound,minimal effective concentration (Thoracic aorta)
inactive,,,,CNC(=O)C(C)(C)CCCOc1cc(C)ccc1C,
inactive,,,,Cc1ccccc1OCCCC(C)(C)C(=O)O,
,4,624 µM,310 µM,Cc1ccc(C)c(OCCCC(C)(C)C(=O)O)c1 [GEMFIBROZIL],30 µM
inactive,,,,Cc1ccc(C)c(OCCCC(C)(C)C(N)=O)c1,
inactive,,,,CCNC(=O)C(C)(C)CCCOc1cc(C)ccc1C,
,2.6,166 µM,71 µM,Cc1ccc(C(C)C)c(OCCCC(C)(C)C(=O)O)c1,10 µM
,2.9,50 µM,721 µM,Cc1ccc(C)c(NCCCC(C)(C)C(=O)O)c1,100 µM
inactive,,,,Cc1ccc(C)c(OCCCC(=O)O)c1,

# — ChEMBL document CHEMBL4828730, “Gemfibrozil derivatives as activators of soluble guanylyl cyclase - A structure-activity study” (Eur J Med Chem, 2021)
